Data: publication PMC4981499 (Nature, 2014)
Converted amounts (≈) assume the structure as drawn.

Legend:
K. pneumoniae N11-2218 = assay: MIC; type: cell-based; details: meropenem alone; K. pneumoniae N11-2218 (CRE)
Outline: (§1)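 Checkerboard microdilution with 8 concentrations each of meropenem and test compound in serial ½ dilutions, run in duplicate, and the mean was used. MIC was the lowest concentration with no growth. Each FIC was the concentration in the presence of the co-compound in a no-growth well divided by that compound's MIC; the FIC index is the sum of the two FICs.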

E. coli BW25113 = assay: MIC; type: cell-based; details: Escherichia coli
Outline: as §1

[1] = tested on: NDM-1-positive K. pneumoniae N11-2218; assay: Mouse systemic infection, organ bacterial load; type: in vivo, CD1 mice; details: s.c., spleen burden 48 h after infection
Outline: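 Female CD1 mice, 7–9 weeks, infected i.p. with 2×10⁶ cfu K. pneumoniae N11-2218. Treated s.c. 30 minutes post infection with test compound, meropenem, their combination, or PBS. Euthanized at 48 h; spleen and liver were homogenized in PBS, serially diluted and plated on Brilliant Green agar for cfu counts.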

[2] = tested on: NDM-1-positive K. pneumoniae N11-2218; assay: Mouse lethal systemic infection, survival; type: in vivo, CD1 mice; details: meropenem (10 mg/kg) alone or AMA (30 mg/kg) alone, single s.c. dose
Outline: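 Female CD1 mice, 7–9 weeks, randomized 5 per cage. Infected i.p. with 5×10⁷ cfu K. pneumoniae N11-2218. A single s.c. dose was given 30 minutes post infection: meropenem 10 mg/kg, test compound 30 mg/kg, their combination, or PBS. Mice were monitored for endpoint until day 4. Preparation, infection and processing were done by two independent investigators for blinding.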

In the case of `C[C@@H](O)[C@H]1C(=O)N2C(C(=O)O)=C(S[C@@H]3CN[C@H](C(=O)N(C)C)C3)[C@H](C)[C@H]12` [meropenem], the MIC (K. pneumoniae N11-2218) is reported as 32 µg/mL (≈ 83.4 µM), the MIC (E. coli BW25113) is reported as 0.008 to 0.016 µg/mL (≈ 0.0209 to 0.0417 µM) and the “Response of infection to meropenem monotherapy” value [1] is reported as “resistant to meropenem monotherapy at doses below 50 mg/kg”. The “Prevention of lethal infection by monotherapy” value [2] was “unable to prevent lethal infection”.
